Assay results published in ChEMBL document CHEMBL4706486, “Usnic acid derivatives as tau-aggregation and neuroinflammation inhibitors” (Eur J Med Chem, 2020).
Activity calls are given as the source filed them. The rule behind the calls is not given here.

Species: Homo sapiens
Assay: Inhibition of acetyl-PHF6 amide self-aggregation (unknown origin) in pH 7.4 phosphate buffer assessed as absence of fibrillar material at 20 uM and 25 degreeC measured after 10 mins by phosphotungstic acid staining based TEM analysis
Details: not given

Question: How did the inhibition turn out when `CC(=O)c1c(O)c(C)c(O)c2c1OC1=CC(=O)/C(=C(/C)Nc3ccc(O)cn3)C(=O)[C@@]12C` was run?
Answer: inactive

The compounds below were run on BV-2 (assay: Cytotoxicity against mouse BV-2 cells at 20 uM measured after 24 hrs by MTT assay). Details: bv-2, 24 h.
Assay type: cell-based
Procedure, shortened: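 Cells in high-glucose DMEM with 10% FBS, 5% CO₂, 37 °C, seeded 3000–5000/well, exposed to compound 24 h. MTT (0.5 mg/mL) 4 h, formazan dissolved in DMSO, absorbance 570 nm (reference 630 nm). Viability as percent of untreated control; mean ± SD, three independent experiments.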

Question: How did the Activity turn out when `CC(=O)C1=C([O-])C=C2Oc3c(C(C)=O)c(O)c(C)c(O)c3[C@]2(C)C1=O.[Na+]` was run?
Answer: Toxic

Species: Homo sapiens
Assay: Inhibition of acetyl-PHF6 amide self-aggregation (unknown origin) in pH 7.4 phosphate buffer assessed as decrease in absorbance intensity at 10 uM and 25 degreeC measured immediately after 10 sec vibration per minute for 120 mins under shaking condition by circular dichroism spectroscopy
Details: not given
Procedure, shortened: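 Fresh samples of 100 μM AcPHF6 with 10 μM compound (≤0.1% DMSO) in 50 mM phosphate buffer pH 7.4. 10 s vibration per minute at 25 °C over 120 min. Spectra 260–200 nm, 1 mm quartz cell, 1 nm bandwidth, 50 nm/min scan. Solvent and compound contributions subtracted, converted to Δε per residue, Savitzky-Golay smoothed.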

Question: `CC(=O)c1c(O)c(C)c(O)c2c1OC1=CC(=O)/C(=C(/C)Nc3ccc(O)cn3)C(=O)[C@@]12C` was tested. Which inhibition did it give?
Answer: Active

Species: Homo sapiens
Assay: Inhibition of acetyl-PHF6 amide self-aggregation (unknown origin) in pH 7.4 phosphate buffer at 10 uM and 25 degreeC measured every 1 min for 120 mins under shaking condition by ThT fluorescence assay relative to control
Details: not given
Procedure, shortened: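 AcPHF6 dissolved in HFIP, dried overnight, 1 mM water stock used at once. Final 100 μM peptide, 20 μM ThT, 10 μM compound (≤0.1% DMSO) in 50 mM phosphate buffer pH 7.4, 25 °C. Ex 440/em 490 nm read each minute for 120 min, 10 s shaking (400 rpm) before each read. Inhibition from mean signal at 50–60 min; ≥3 wells; mean ± SD of three experiments; DMSO negative control.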

Question: `CC(=O)c1c(O)c(C)c(O)c2c1OC1=Cc3c(c(C)nn3S(=O)(=O)c3ccc(C)cc3)C(=O)[C@@]12C` was tested. Which inhibition did it give?
Answer: inactive

Question: Which inhibition does the source give for `CC(=O)c1c(O)c(C)c(O)c2c1OC1=CC(=O)/C(=C(/C)Nc3cccc4cccnc34)C(=O)[C@@]12C` here?
Answer: inactive

Question: How did the inhibition turn out when `CC(=O)c1c(O)c(C)c(O)c2c1OC1=Cc3c(c(C)nn3-c3ccc(F)cc3)C(=O)[C@@]12C` was run?
Answer: 26.9%

Question: With `CC(=O)C1=C([O-])C=C2Oc3c(C(C)=O)c(O)c(C)c(O)c3[C@]2(C)C1=O.[Na+]` as the compound, how does the inhibition read?
Answer: inactive

Question: Which inhibition does the source give for `CC(=O)c1c(O)c(C)c(O)c2c1OC1=Cc3c(c(C)nn3-c3ccc(C(C)(C)C)cc3)C(=O)[C@@]12C` here?
Answer: 22.3%

Question: How did the inhibition turn out when `CC(=O)c1c(O)c(C)c(O)c2c1OC1=Cc3c(c(C)nn3-c3cccc(F)c3)C(=O)[C@@]12C` was run?
Answer: 30.3%

Question: With `CC(=O)c1c(O)c(C)c(O)c2c1OC1=CC(=O)/C(=C(/C)Nc3ccc(N)cn3)C(=O)[C@@]12C` as the compound, how does the inhibition read?
Answer: 46.4%

Question: For `CC(=O)c1c(O)c(C)c(O)c2c1OC1=Cc3c(c(C)nn3-c3ccc(C#N)cc3)C(=O)[C@@]12C`, which inhibition is on record?
Answer: 20.1%

Question: For `CC(=O)c1c(O)c(C)c(O)c2c1OC1=CC(=O)/C(=C(/C)Nc3ccc(Cl)cc3O)C(=O)[C@@]12C`, which inhibition is on record?
Answer: 48.4%

Question: Which inhibition does the source give for `CC(=O)c1c(O)c(C)c(O)c2c1OC1=CC(=O)/C(=C(/C)Nc3cc(C(C)(C)C)c(O)c(C(C)(C)C)c3)C(=O)[C@@]12C` here?
Answer: inactive

Question: `CC(=O)c1c(O)c(C)c(O)c2c1OC1=Cc3c(c(C)nn3-c3nc4ccccc4[nH]3)C(=O)[C@@]12C` was tested. Which inhibition did it give?
Answer: 12.2%

Question: Which inhibition does the source give for `CC(=O)c1c(O)c(C)c(O)c2c1OC1=Cc3c(c(C)nn3-c3cccc(C(=O)O)c3)C(=O)[C@@]12C` here?
Answer: 40.4%

Question: With `CC(=O)c1c(O)c(C)c(O)c2c1OC1=Cc3c(c(C)nn3-c3ccccc3C(=O)O)C(=O)[C@@]12C` as the compound, how does the inhibition read?
Answer: 32.8%

Question: For `COc1cc(N/C(C)=C2\C(=O)C=C3Oc4c(C(C)=O)c(O)c(C)c(O)c4[C@@]3(C)C2=O)cc(OC)c1OC`, which inhibition is on record?
Answer: 5.4%

Question: How did the inhibition turn out when `O=c1c(O)c(-c2cc(O)c(O)c(O)c2)oc2cc(O)cc(O)c12` was run?
Answer: 85.9%

Question: How did the inhibition turn out when `CC(=O)c1c(O)c(C)c(O)c2c1OC1=CC(=O)/C(=C(/C)N[C@@H](Cc3ccccc3)C(=O)O)C(=O)[C@@]12C` was run?
Answer: inactive

Question: How did the inhibition turn out when `CC(=O)c1c(O)c(C)c(O)c2c1OC1=CC(=O)/C(=C(/C)Nc3ccc(C)cc3O)C(=O)[C@@]12C` was run?
Answer: 25.3%

Question: How did the inhibition turn out when `COc1ccc(-n2nc(C)c3c2C=C2Oc4c(C(C)=O)c(O)c(C)c(O)c4[C@@]2(C)C3=O)cn1` was run?
Answer: 7.7%

Question: How did the inhibition turn out when `CC(=O)c1c(O)c(C)c(O)c2c1OC1=CC(=O)/C(=C(/C)NCCCCCO)C(=O)[C@@]12C` was run?
Answer: inactive

Question: For `CC(=O)c1c(O)c(C)c(O)c2c1OC1=CC(=O)/C(=C(/C)Nc3cc(C(C)C)c(O)cc3C)C(=O)[C@@]12C`, which inhibition is on record?
Answer: inactive

Question: For `CC(=O)c1c(O)c(C)c(O)c2c1OC1=Cc3c(c(C)nn3-c3cnccn3)C(=O)[C@@]12C`, which inhibition is on record?
Answer: 38%

Question: For `CC(=O)c1c(O)c(C)c(O)c2c1OC1=Cc3c(c(C)nn3-c3cccnc3)C(=O)[C@@]12C`, which inhibition is on record?
Answer: 29.8%

Question: Which inhibition does the source give for `CC(=O)c1c(O)c(C)c(O)c2c1OC1=CC(=O)/C(=C(/C)Nc3ncccc3O)C(=O)[C@@]12C` here?
Answer: 48%

Question: Which inhibition does the source give for `CC(=O)c1c(O)c(C)c(O)c2c1OC1=CC(=O)/C(=C(/C)N[C@@H](Cc3c[nH]c4ccccc34)C(=O)O)C(=O)[C@@]12C` here?
Answer: 47.6%

Question: For `CC(=O)c1c(O)c(C)c(O)c2c1OC1=CC(=O)/C(=C(/C)Nc3c(C)cc(O)cc3C)C(=O)[C@@]12C`, which inhibition is on record?
Answer: inactive

Question: How did the inhibition turn out when `CC(=O)c1c(O)c(C)c(O)c2c1OC1=CC(=O)/C(=C(/C)Nc3ccc(O)cn3)C(=O)[C@@]12C` was run?
Answer: 58.3%

Question: Which inhibition does the source give for `CC(=O)c1c(O)c(C)c(O)c2c1OC1=CC(=O)/C(=C(/C)Nc3ccc(N4CCN(C)CC4)cc3)C(=O)[C@@]12C` here?
Answer: 48.2%

Question: For `CC(=O)c1c(O)c(C)c(O)c2c1OC1=Cc3c(c(C)nn3-c3n[nH]c(=O)c4ccccc34)C(=O)[C@@]12C`, which inhibition is on record?
Answer: 9.3%

Question: How did the inhibition turn out when `CC(=O)c1c(O)c(C)c(O)c2c1OC1=Cc3c(c(C)nn3-c3ccncc3)C(=O)[C@@]12C` was run?
Answer: 8.5%

Question: For `CC(=O)c1c(O)c(C)c(O)c2c1OC1=CC(=O)/C(=C(/C)Nc3ccc4c(ccn4C)c3)C(=O)[C@@]12C`, which inhibition is on record?
Answer: 27.6%

Question: Which inhibition does the source give for `CC(=O)c1c(O)c(C)c(O)c2c1OC1=Cc3c(c(C)nn3-c3ccc(S(C)(=O)=O)cc3)C(=O)[C@@]12C` here?
Answer: 28.7%

Question: With `COc1cccc(-n2nc(C)c3c2C=C2Oc4c(C(C)=O)c(O)c(C)c(O)c4[C@@]2(C)C3=O)c1` as the compound, how does the inhibition read?
Answer: 24%

Question: `CC(=O)c1c(O)c(C)c(O)c2c1OC1=Cc3c(c(C)nn3-c3ccccn3)C(=O)[C@@]12C` was tested. Which inhibition did it give?
Answer: 17.1%

Question: With `CC(=O)c1c(O)c(C)c(O)c2c1OC1=Cc3c(c(C)nn3-c3ccc(C)nn3)C(=O)[C@@]12C` as the compound, how does the inhibition read?
Answer: 40.9%

Question: `CC(=O)c1c(O)c(C)c(O)c2c1OC1=Cc3c(c(C)nn3-c3ccc(S(N)(=O)=O)cc3)C(=O)[C@@]12C` was tested. Which inhibition did it give?
Answer: 46.8%

Question: For `CC(=O)c1c(O)c(C)c(O)c2c1OC1=Cc3c(c(C)nn3-c3nc4ccccc4s3)C(=O)[C@@]12C`, which inhibition is on record?
Answer: inactive

Question: Which inhibition does the source give for `CC(=O)c1c(O)c(C)c(O)c2c1OC1=CC(=O)/C(=C(/C)Nc3cccc(N(C)C)c3)C(=O)[C@@]12C` here?
Answer: 11.3%

Question: `CC(=O)c1c(O)c(C)c(O)c2c1OC1=CC(=O)/C(=C(/C)Nc3cnc(N)cn3)C(=O)[C@@]12C` was tested. Which inhibition did it give?
Answer: 44.2%

Question: `CC(=O)c1c(O)c(C)c(O)c2c1OC1=CC(=O)/C(=C(/C)Nc3ccc(C(=O)O)c(O)c3)C(=O)[C@@]12C` was tested. Which inhibition did it give?
Answer: 27.6%

Question: For `CC(=O)c1c(O)c(C)c(O)c2c1OC1=CC(=O)/C(=C(/C)Nc3ccc4scnc4c3)C(=O)[C@@]12C`, which inhibition is on record?
Answer: 29.8%

Question: `CC(=O)c1c(O)c(C)c(O)c2c1OC1=CC(=O)/C(=C(/C)N)C(=O)[C@@]12C` was tested. Which inhibition did it give?
Answer: inactive

Question: Which inhibition does the source give for `CC(=O)c1c(O)c(C)c(O)c2c1OC1=Cc3c(c(C)nn3S(=O)(=O)c3ccccc3)C(=O)[C@@]12C` here?
Answer: inactive

Question: With `CCOC(=O)c1ccc(-n2nc(C)c3c2C=C2Oc4c(C(C)=O)c(O)c(C)c(O)c4[C@@]2(C)C3=O)cc1` as the compound, how does the inhibition read?
Answer: 14.5%

Question: Which inhibition does the source give for `COc1ccc(-n2nc(C)c3c2C=C2Oc4c(C(C)=O)c(O)c(C)c(O)c4[C@@]2(C)C3=O)cc1` here?
Answer: 27.2%

Question: Which inhibition does the source give for `CC(=O)c1c(O)c(C)c(O)c2c1OC1=CC(=O)/C(=C(/C)Nc3ccc4c(c3)ncn4C)C(=O)[C@@]12C` here?
Answer: inactive

Question: With `CC(=O)c1c(O)c(C)c(O)c2c1OC1=CC(=O)/C(=C(/C)Nc3cc(C)ccc3O)C(=O)[C@@]12C` as the compound, how does the inhibition read?
Answer: 12.7%

Question: How did the inhibition turn out when `CC(=O)c1c(O)c(C)c(O)c2c1OC1=CC(=O)/C(=C(/C)Nc3ccc(N(C)C)cc3)C(=O)[C@@]12C` was run?
Answer: 48.1%

Question: For `CC(=O)c1c(O)c(C)c(O)c2c1OC1=CC(=O)/C(=C(/C)Nc3ccc4[nH]ccc4c3)C(=O)[C@@]12C`, which inhibition is on record?
Answer: 39.2%

Question: Which inhibition does the source give for `CC(=O)c1c(O)c(C)c(O)c2c1OC1=CC(=O)/C(=C(/C)Nc3cc(Cl)ccc3O)C(=O)[C@@]12C` here?
Answer: 22%

Question: How did the inhibition turn out when `CC(=O)c1c(O)c(C)c(O)c2c1OC1=Cc3[nH]nc(C)c3C(=O)[C@@]12C` was run?
Answer: 22.5%

Question: With `COc1ccc(S(=O)(=O)n2nc(C)c3c2C=C2Oc4c(C(C)=O)c(O)c(C)c(O)c4[C@@]2(C)C3=O)cc1` as the compound, how does the inhibition read?
Answer: inactive
